Experiment [1] deals with Cricetinae gen. sp. Nature of the experiment: (§1) Inhibition of HNE-induced lung hemorrhage in hamsters after oral administration of 30 mg/kg followed by intratracheal instillation of HNE (10 U/lung). The experiment is classed as functional, Cricetulus griseus. Summed up: (§2)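 Hamsters (n = 6-10) were dosed orally 1 h before intratracheal instillation of HNE (10 U/lung). The read-out was inhibition of the HNE-induced lung hemorrhage.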

The target in experiment [2] is T1, Neutrophil elastase (Homo sapiens, UniProt P08246).
T1 sequence (P08246 whole entry): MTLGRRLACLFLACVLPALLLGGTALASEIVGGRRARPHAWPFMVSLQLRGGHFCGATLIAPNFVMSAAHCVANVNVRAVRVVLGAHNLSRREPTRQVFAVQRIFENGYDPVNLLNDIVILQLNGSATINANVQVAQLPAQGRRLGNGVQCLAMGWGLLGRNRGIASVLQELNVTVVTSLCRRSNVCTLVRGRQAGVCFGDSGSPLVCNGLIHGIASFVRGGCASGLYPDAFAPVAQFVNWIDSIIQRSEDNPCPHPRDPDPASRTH
As to the kind of experiment: Binding constant derived from inhibition of elastase catalyzed hydrolysis of synthetic substrate.

Experiment [3] has as its system Cricetinae gen. sp. Nature of the experiment: Inhibition of HNE-induced lung hemorrhage in hamsters after oral administration followed by intratracheal instillation of HNE (10 U/lung). The experiment is classed as functional. In short, it runs like this: as §2
The subject of experiment [4] is Cricetinae gen. sp. Described as §1. In kind it is functional. Summed up:
as §2

Each structure is given as a SMILES string.

In general, inhibition in vivo refers to the percentage by which the read-out fell short of the control. A low value points to little suppression. In experiment [1], `CC(C)[C@H](NC(=O)Cn1c(-c2ccc(F)cc2)ncc(N)c1=O)C(=O)c1nnc(-c2ccccc2)o1` had an inhibition in vivo at 30 mg/kg of 9%.

A word on the Ki: it is the dissociation constant of the complex between target and ligand, obtained from inhibition or displacement. In turn, `CC(C)OC(=O)N1c2ccccc2C[C@H]1C(=O)N[C@H](C(=O)c1nnc(C(C)(C)C)o1)C(C)C` registered an inhibition constant (Ki) in experiment [2] of 114 nM.

The ED50 is the dose that gives a 50% effect, or the effect in half of the subjects. A low value points to an effect at a small dose. With `CC(C)[C@H](NC(=O)Cn1c(-c2ccccc2)nccc1=O)C(=O)c1nnc(C2(C)CC2)o1`, the ED50 in experiment [3] was 6.6 mg/kg.

`CC(C)[C@H](NC(=O)[C@@H]1Cc2ccccc2N1C(=O)[C@@H](NC(=O)c1cccnc1)C(C)C)C(=O)c1nnc(C(C)(C)C)o1` had a Ki in experiment [2] of 5.1 nM. Besides, the inhibition in vivo at 30 mg/kg in experiment [4] came out at 36%.

In the case of `CC(C)C(NC(=O)Cn1c(-c2ccc(F)cc2)ncc(N)c1=O)C(=O)c1nnc(C(C)(C)C)o1` (stereo not given), the ED50 in experiment [3] was 10 mg/kg.

On to `CC(C)[C@H](NC(=O)[C@@H]1Cc2ccccc2CN1C(=O)[C@@H](NC(=O)c1cccnc1)C(C)C)C(=O)c1nnc(C(C)(C)C)o1`, for which the ED50 in experiment [3] turned out to be 14.2 mg/kg. Further, the Ki in experiment [2] worked out at 1.66 nM.

Compound `CC(C)[C@H](NC(=O)[C@@H]1CCCN1C(=O)[C@@H](NS(C)(=O)=O)C(C)C)C(=O)c1nnc(C(C)(C)C)o1` displayed an inhibition in vivo at 30 mg/kg in experiment [4] of 17%.

In experiment [4], `CC(C)[C@H](NC(=O)Cn1c(-c2ccc(F)cc2)ncc(N)c1=O)C(=O)c1nnc(Cc2ccccc2)o1` gave an inhibition in vivo at 30 mg/kg of 53%.

The compound `Cc1cccc(Cc2nnc(C(=O)[C@@H](NC(=O)Cn3c(-c4ccc(F)cc4)ncc(N)c3=O)C(C)C)o2)c1` yielded an ED50 in experiment [3] of 13 mg/kg.

For `CC(C)[C@H](NC(=O)Cn1c(-c2ccc(F)cc2)nccc1=O)C(=O)c1nnc(C(C)(C)c2ccccc2)o1`, at 30 mg/kg the inhibition in vivo in experiment [4] was 61%.

`CCCCc1nnc(C(=O)[C@@H](NC(=O)Cn2c(-c3ccc(F)cc3)ncc(N)c2=O)C(C)C)o1`: the inhibition in vivo at 30 mg/kg in experiment [4] is 63%.

Turning to `CC(C)[C@H](NC(=O)Cn1c(-c2ccccc2)ncc(N)c1=O)C(=O)c1nnc(C2(C)CC2)o1`, in experiment [4], it took a dose of 11 mg/kg to reach the 50% effect level (ED50).

With `Cc1nnc(C(=O)[C@@H](NC(=O)Cn2c(-c3ccc(F)cc3)ncc(N)c2=O)C(C)C)o1`, at 30 mg/kg the inhibition in vivo in experiment [4] was 47%.

Turning to `CC(C)[C@H](NC(=O)C1Cc2ccccc2CN1C(=O)c1c[nH]cn1)C(=O)c1nnc(C(C)(C)C)o1` (stereo not given in full), in experiment [2], the Ki turned out to be 309 nM. The inhibition in vivo at 30 mg/kg in experiment [4] stood at 29%.

In the case of `CC(C)[C@H](NC(=O)Cn1c(-c2ccc(F)cc2)ncc(N)c1=O)C(=O)c1nnc(-c2cccnc2)o1`, in experiment [4], 30 mg/kg produced 0% inhibition in vivo.

The compound `CC(C)[C@H](NC(=O)[C@@H]1Cc2ccccc2N1C(=O)c1c[nH]cn1)C(=O)c1nnc(C(C)(C)C)o1` showed a Ki in experiment [2] of 79.7 nM. Moreover, the inhibition in vivo at 30 mg/kg in experiment [4] stood at 81%.

The record behind these values is ChEMBL document CHEMBL1134847, “Development of orally active nonpeptidic inhibitors of human neutrophil elastase” (J Med Chem, 2001).
